The source of these data is ChEMBL document CHEMBL2021927, “Synthesis and evaluation of the cytotoxicities of tetraindoles: observation that the 5-hydroxy tetraindole (SK228) induces G₂ arrest and apoptosis in human breast cancer cells” (J Med Chem, 2012).

Assay [1] deals with MCF7. Description: Growth inhibition of human MCF7 cells at 20 uM after 48 hrs by MTT assay. The format is functional. Particulars: MCF7, 48 h, read-out: GI. Summed up: (§1)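 MTT viability assay with 48 h exposure at a single 20 μM concentration. Result given as percent inhibition of cell growth; n = 3.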
(Formazan colour is commonly taken as a measure of viable cells.)

In assay [2] the test system is MDA-MB-231. Description: Growth inhibition of human MDA-MB-231 cells at 20 uM after 48 hrs by MTT assay. As to conditions: MDA-MB-231, 48 h, read-out: GI. The class given is functional. An outline of the steps: as §1
The test system of assay [3] is MCF7. Nature of the assay: Growth inhibition of human MCF7 cells after 48 hrs by MTT assay. Particulars: MCF7, 48 h. The format is functional, cell-based.
For assay [4], the system named is MDA-MB-231. Nature of the assay: Growth inhibition of human MDA-MB-231 cells after 48 hrs by MTT assay. The class given is functional, cell-based. As to conditions: MDA-MB-231, 48 h.

SMILES strings stand for the structures.

By IC50 is commonly meant the concentration needed to halve the response being measured. A high value points to weaker potency in that assay. For the compound `Oc1ccc2[nH]cc(C(c3ccc(C(c4c[nH]c5ccccc45)c4c[nH]c5ccccc45)cc3)c3c[nH]c4ccc(O)cc34)c2c1`, the inhibition of growth at 20 µM in the assay with MCF7 [1] came out at 23%; in the assay with MDA-MB-231 [2] it was 36%. Besides, the IC50 in the assay with MCF7 [3] and with MDA-MB-231 [4] was more than 20 µM throughout.

Consider `N#Cc1ccc2[nH]cc(C(c3ccc(C(c4c[nH]c5ccc(C#N)cc45)c4c[nH]c5ccc(C#N)cc45)cc3)c3c[nH]c4ccc(C#N)cc34)c2c1`, for which, in the assay with MDA-MB-231 [2], the inhibition of growth at 20 µM came to 8%. In addition, the results for the IC50 with MCF7 [3] and with MDA-MB-231 [4] were 9.5 µM and more than 20 µM, respectively.

With `c1cc(C(c2c[nH]c3ccccc23)c2c[nH]c3ccccc23)cc(C(c2c[nH]c3ccccc23)c2c[nH]c3ccccc23)c1`, the inhibition of growth at 20 µM in the assay with MCF7 [1] was determined as 32%. Also, the IC50 is more than 20 µM in the assay with MCF7 [3] and 24.3 µM in the assay with MDA-MB-231 [4].

For `c1ccc2c(C(c3ccc(C(c4c[nH]c5ccccc45)c4c[nH]c5ccccc45)s3)c3c[nH]c4ccccc34)c[nH]c2c1`, the inhibition of growth at 20 µM in the assay on MCF7 [1] was found to be 34%; with MDA-MB-231 [2], 36%. The IC50 in the assay with MCF7 [3] and in the assay with MDA-MB-231 [4] was more than 20 µM throughout.

With `Brc1ccc2[nH]cc(C(c3ccc(C(c4c[nH]c5ccccc45)c4c[nH]c5ccccc45)cc3)c3c[nH]c4ccc(Br)cc34)c2c1`, the inhibition of growth at 20 µM in the assay with MCF7 [1] was 17%; in the assay on MDA-MB-231 [2], 8%. The IC50 with MCF7 [3] and with MDA-MB-231 [4] was more than 20 µM each time.

Take `Oc1ccc2c(C(c3ccc(C(c4c[nH]c5cc(O)ccc45)c4c[nH]c5cc(O)ccc45)cc3)c3c[nH]c4cc(O)ccc34)c[nH]c2c1`: the inhibition of growth at 20 µM was 0% with MCF7 [1] and 16% in the assay on MDA-MB-231 [2]. In addition, the IC50 in the assay on MCF7 [3] and in the assay on MDA-MB-231 [4] was more than 20 µM in each case.

As for `c1ccc2c(C3CCCC(c4c[nH]c5ccccc45)(c4c[nH]c5ccccc45)C3)c[nH]c2c1` (stereo not drawn), the IC50 in the assay with MCF7 [3] was determined as 19.8 µM; with MDA-MB-231 [4] it was 20.1 µM.

For the compound `Oc1ccc2[nH]cc(C(c3ccc(C(c4c[nH]c5ccccc45)c4c[nH]c5ccccc45)cc3)c3c[nH]c4ccccc34)c2c1` (stereo not drawn), the IC50 worked out at 12.6 µM with MCF7 [3] and 13.9 µM in the assay with MDA-MB-231 [4].

Turning to `COc1ccc2[nH]cc(C(c3ccc(C(c4c[nH]c5ccc(OC)cc45)c4c[nH]c5ccc(OC)cc45)cc3)c3c[nH]c4ccc(OC)cc34)c2c1`, the inhibition of growth at 20 µM amounted to 43% in the assay with MCF7 [1] and 3% in the assay with MDA-MB-231 [2]. For the same compound, the IC50 with MCF7 [3] and with MDA-MB-231 [4] was more than 20 µM in each case.

For the compound `Oc1ccc2[nH]cc(C(c3ccc(C(c4c[nH]c5ccc(O)cc45)c4c[nH]c5ccc(O)cc45)cc3)c3c[nH]c4ccccc34)c2c1` (stereo not drawn), the IC50 in the assay with MCF7 [3] was determined as 6.3 µM; in the assay with MDA-MB-231 [4] it was 7.8 µM.

For `c1ccc2c(Cc3c[nH]c4ccccc34)c[nH]c2c1` [ARUNDINE], the IC50 in the assay on MCF7 [3] worked out at 50 µM; in the assay with MDA-MB-231 [4], 10 µM.

Consider `c1ccc(C(c2c[nH]c3ccccc23)c2c[nH]c3ccccc23)c(Oc2ccccc2C(c2c[nH]c3ccccc23)c2c[nH]c3ccccc23)c1`, for which the results for the inhibition of growth at 20 µM with MCF7 [1] and in the assay with MDA-MB-231 [2] were 48% and 8%, respectively. Moreover, the concentration for half-maximal inhibition (IC50) in the assay with MCF7 [3] and in the assay with MDA-MB-231 [4] was more than 20 µM in each case.

For `c1ccc2c3c([nH]c2c1)Cc1c([nH]c2ccccc12)Cc1c([nH]c2ccccc12)Cc1c([nH]c2ccccc12)C3`, the values for the IC50 with MCF7 [3] and in the assay with MDA-MB-231 [4] were 1.3 µM and 1 µM, respectively.

`Brc1ccc2[nH]cc(C(c3ccc(C(c4c[nH]c5ccc(Br)cc45)c4c[nH]c5ccc(Br)cc45)cc3)c3c[nH]c4ccc(Br)cc34)c2c1`: the inhibition of growth at 20 µM in the assay with MCF7 [1] came to 25%; in the assay with MDA-MB-231 [2] it was 5%. For the same compound, the IC50 with MCF7 [3] and in the assay with MDA-MB-231 [4] was more than 20 µM throughout.

Take `c1ccc2c(C(c3ccc(C(c4c[nH]c5ccccc45)c4c[nH]c5ccccc45)cc3)c3c[nH]c4ccccc34)c[nH]c2c1`: the figures for the IC50 in the assay on MCF7 [3] and in the assay on MDA-MB-231 [4] were 16.1 µM and 9.8 µM, respectively.

Consider `Nc1ccc2[nH]cc(C(c3ccc(C(c4c[nH]c5ccc(N)cc45)c4c[nH]c5ccc(N)cc45)cc3)c3c[nH]c4ccc(N)cc34)c2c1`, for which the inhibition of growth at 20 µM in the assay on MCF7 [1] stood at 25%; in the assay on MDA-MB-231 [2], 35%. Further, the IC50 in the assay with MCF7 [3] and in the assay with MDA-MB-231 [4] was more than 20 µM each time.

On to `Oc1ccc2[nH]cc(C(c3cccc(C(c4c[nH]c5ccc(O)cc45)c4c[nH]c5ccc(O)cc45)c3)c3c[nH]c4ccc(O)cc34)c2c1`, for which the inhibition of growth at 20 µM with MDA-MB-231 [2] was 0%. Moreover, the IC50 in the assay on MCF7 [3] was 17.8 µM; in the assay with MDA-MB-231 [4], more than 20 µM.
